Results on five molecules are retold here after ChEMBL document CHEMBL1136149, “Design, synthesis and antimalarial activity of novel, quinoline-based, zinc metallo-aminopeptidase inhibitors” (Bioorg Med Chem Lett, 2003).

The target in one assay is T1, Aminopeptidase N (Plasmodium falciparum FcB1/Columbia, UniProt O96935).
T1 sequence (O96935 whole entry): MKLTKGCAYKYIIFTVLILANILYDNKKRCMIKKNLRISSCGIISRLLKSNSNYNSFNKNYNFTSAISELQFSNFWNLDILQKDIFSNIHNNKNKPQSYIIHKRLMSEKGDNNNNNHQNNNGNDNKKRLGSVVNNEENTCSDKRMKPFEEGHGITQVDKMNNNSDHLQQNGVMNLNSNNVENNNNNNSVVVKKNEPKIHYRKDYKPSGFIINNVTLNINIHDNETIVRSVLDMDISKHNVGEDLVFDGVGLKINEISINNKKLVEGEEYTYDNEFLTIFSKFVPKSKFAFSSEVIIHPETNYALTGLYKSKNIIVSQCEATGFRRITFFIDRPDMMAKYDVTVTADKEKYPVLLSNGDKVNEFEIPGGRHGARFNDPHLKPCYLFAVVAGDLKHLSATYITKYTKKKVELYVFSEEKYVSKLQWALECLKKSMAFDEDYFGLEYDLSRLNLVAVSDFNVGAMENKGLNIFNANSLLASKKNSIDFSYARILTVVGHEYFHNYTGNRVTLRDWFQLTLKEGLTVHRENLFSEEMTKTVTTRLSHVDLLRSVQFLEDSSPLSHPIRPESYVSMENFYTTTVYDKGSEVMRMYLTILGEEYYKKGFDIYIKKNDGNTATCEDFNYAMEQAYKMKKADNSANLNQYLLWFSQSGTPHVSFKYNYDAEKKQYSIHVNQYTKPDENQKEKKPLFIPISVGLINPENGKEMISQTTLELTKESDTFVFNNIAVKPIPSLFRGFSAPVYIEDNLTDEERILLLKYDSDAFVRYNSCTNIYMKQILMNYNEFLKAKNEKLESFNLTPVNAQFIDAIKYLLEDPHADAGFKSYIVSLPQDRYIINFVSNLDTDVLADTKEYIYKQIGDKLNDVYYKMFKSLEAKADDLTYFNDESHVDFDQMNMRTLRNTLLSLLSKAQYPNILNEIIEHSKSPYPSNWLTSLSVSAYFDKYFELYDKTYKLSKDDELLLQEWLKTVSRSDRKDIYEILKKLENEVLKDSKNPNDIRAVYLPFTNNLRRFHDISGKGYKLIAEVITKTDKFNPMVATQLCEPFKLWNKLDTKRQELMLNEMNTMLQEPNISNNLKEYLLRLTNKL
Put plainly: Inhibitory activity for Plasmodium falciparum Zinc aminopeptidase.

Assay [1] deals with Plasmodium falciparum. The assay is described as follows: Inhibitory activity against Plasmodium falciparum FcB1.
In assay [2] the test system is Plasmodium falciparum. Put plainly: Inhibitory activity against Plasmodium falciparum Zinc-aminopeptidase PfA-M1 at 10 uM. The class given is functional. A digest of the protocol:
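Native purified PfA-M1, diluted 10-fold in 25 mM Tris-HCl pH 7.4. Enzyme pre-incubated 10 min at rt with inhibitor (10 µM final, DMSO present), then Leu-pNA substrate added. Kinetics followed at 405 nm. Initial velocities normalized to the no-inhibitor control (Vmax). Single-point percent inhibition (Z' 0.82). Bestatin as reference.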

Structures are written as SMILES.

Take `CC(C)CN(CCCN1CCN(CCCNc2ccnc3cc(Cl)ccc23)CC1)C(=O)CC(=O)NO`: the IC50 was 854 nM on Aminopeptidase N and 317 nM in the assay on Plasmodium falciparum [1].
For the molecule `O=C(O)CCC(=O)N(CCCN1CCN(CCCNc2ccnc3cc(Cl)ccc23)CC1)CC1CC1`, the IC50 on Aminopeptidase N is greater than 10000 nM; with Plasmodium falciparum [1] it was 1380 nM. In the assay on Plasmodium falciparum [2], the inhibition at 10 µM amounted to 22%.
As to `CC(C)CC(C(=O)NO)C(=O)N(CCCN1CCN(CCCNc2ccnc3cc(Cl)ccc23)CC1)CC(C)C` (centres undefined), in the assay with Plasmodium falciparum [1], 151 nM corresponded to half-maximal inhibition (IC50).
For the molecule `NCCC(=O)N(CCCN1CCN(CCCNc2ccnc3cc(Cl)ccc23)CC1)CC1CC1`, the IC50 against Aminopeptidase N worked out at 21000 nM; in the assay with Plasmodium falciparum [1], 398 nM.
For `CC(C)C[C@H](NC(=O)[C@@H](O)[C@H](N)Cc1ccccc1)C(=O)O` [UBENIMEX], in the assay with Plasmodium falciparum [1], it took 29000 nM to reach half-maximal inhibition (IC50).

As a reminder, the IC50 is the concentration that inhibits the measured activity by half. Higher therefore signals lower potency. The inhibition is the change of the read-out against control, counted positive when it falls.
